Measured values: ChEMBL document CHEMBL4414579, “Natural Hydroxamate-Containing Siderophore Acremonpeptides A-D and an Aluminum Complex of Acremonpeptide D from the Marine-Derived Acremonium persicinum SCSIO 115” (J Nat Prod, 2019)
The source made the active and inactive calls. The calls are words filed in the database; no cut-off is given here. Square brackets hold non-standard residues; d marks the D form. Peptide text beside a SMILES is read from it. Orn(N5-OH,N5-Ac) = CC(=O)N(O)CCC[C@H](N)C(=O)O

Assays:
Assay type in all cases: functional, organism-based
Bacillus thuringiensis [1] = experiment: Antibacterial activity against Bacillus thuringiensis BT01 up to 100 ug/ml by CLSI based method
Bacillus thuringiensis [2] = experiment: Antibacterial activity against Bacillus thuringiensis W102 up to 100 ug/ml by CLSI based method
Staphylococcus aureus [3] = experiment: Antibacterial activity against Staphylococcus aureus ATCC 29213 up to 100 ug/ml by CLSI based method
Staphylococcus aureus [4] = experiment: Antibacterial activity against methicillin resistant Staphylococcus aureus shhs-A1 up to 100 ug/ml by CLSI based method
Procedure, shortened: (§1)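 Both strains were clinical isolates. They were screened within a panel of nine bacteria and two Candida albicans strains, at concentrations up to 100 μg/mL, by a previously reported method.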

Enterococcus faecalis = experiment: Antibacterial activity against Enterococcus faecalis ATCC 29212 up to 100 ug/ml by CLSI based method
Acinetobacter baumannii = experiment: Antibacterial activity against Acinetobacter baumannii ATCC 19606 up to 100 ug/ml by CLSI based method; settings: ATCC 19606 = CIP 70.34 = JCM 6841
Klebsiella pneumoniae = experiment: Antibacterial activity against Klebsiella pneumoniae ATCC 13883 up to 100 ug/ml by CLSI based method
Escherichia coli [5] = experiment: Antibacterial activity against Escherichia coli ATCC 25922 up to 100 ug/ml by CLSI based method
Escherichia coli [6] = experiment: Antibacterial activity against drug-resistant Escherichia coli E11 up to 100 ug/ml by CLSI based method; procedure, shortened: as §1
Candida albicans [7] = experiment: Antifungal activity against Candida albicans ATCC 96901
Procedure, shortened: (§2)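 Tested against the yeast by a previously reported antimicrobial method, at concentrations up to 100 μg/mL.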

Candida albicans [8] = experiment: Antifungal activity against Candida albicans CMCC(F) 98001; procedure, shortened: as §2
Human alphaherpesvirus 1 [9] = experiment: Antiviral activity against HSV-1 infected in African green monkey Vero cells assessed as inhibition of GFP expression after 72 hrs by GFP-based fluorescence microscopic analysis; settings: Human alphaherpesvirus 1, Vero
Procedure, shortened: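 Vero cells were infected at MOI 1.0 with recombinant HSV-1 carrying a GFP reporter. Cells were treated with compounds at 10 μM final or an equal amount of DMSO, with ganciclovir as positive control, and GFP was monitored by fluorescence microscopy. For EC50, infected cells were treated at several concentrations in triplicate, and viral load was measured by TCID50 at 72 h postinfection.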

Human alphaherpesvirus 1 [10] = experiment: Inhibition of UL42 gene transcription in HSV-1 infected in African green monkey Vero cells at 10 uM by qRT-PCR analysis
Procedure, shortened: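 Vero cells were infected with GFP-reporter HSV-1 at MOI 1.0, then exposed to compounds at 10 μM final or DMSO. Viral gene transcription was quantified by qRT-PCR, with ganciclovir as positive control and NTC as negative control.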

CC(=O)N(O)CCC[C@@H]1NC(=O)[C@H](CCCN(O)C(C)=O)NC(=O)[C@H](CCCN(O)C(C)=O)NC(=O)[C@H](Cc2ccccc2)NC(=O)[C@H](CC(C)C)NC(=O)[C@H](C)NC1=O (cyclo(ALF[Orn(N5-OH,N5-Ac)][Orn(N5-OH,N5-Ac)][Orn(N5-OH,N5-Ac)]))
Activity (Bacillus thuringiensis [1]): inactive | Activity (Bacillus thuringiensis [2]): inactive | Activity (Staphylococcus aureus [3]): inactive | Activity (Staphylococcus aureus [4]): inactive | Activity (Enterococcus faecalis): inactive | Activity (Acinetobacter baumannii): inactive | Activity (Klebsiella pneumoniae): inactive | Activity (Escherichia coli [5]): inactive | Activity (Escherichia coli [6]): inactive | Activity (Candida albicans [7]): inactive | Activity (Candida albicans [8]): inactive | EC50 (Human alphaherpesvirus 1 [9]): 8.7 µM | inhibition (Human alphaherpesvirus 1 [10]): Active

CC(=O)N(O)CCC[C@@H]1NC(=O)[C@H](CCCN(O)C(C)=O)NC(=O)[C@H](Cc2ccccc2)NC(=O)[C@H](CC(C)C)NC(=O)[C@H](Cc2ccccc2)NC(=O)[C@H](CCCN(O)C(C)=O)NC1=O (cyclo(FLF[Orn(N5-OH,N5-Ac)][Orn(N5-OH,N5-Ac)][Orn(N5-OH,N5-Ac)]))
Activity (Bacillus thuringiensis [1]): inactive | Activity (Bacillus thuringiensis [2]): inactive | Activity (Staphylococcus aureus [3]): inactive | Activity (Staphylococcus aureus [4]): inactive | Activity (Enterococcus faecalis): inactive | Activity (Acinetobacter baumannii): inactive | Activity (Klebsiella pneumoniae): inactive | Activity (Escherichia coli [5]): inactive | Activity (Escherichia coli [6]): inactive | Activity (Candida albicans [7]): inactive | Activity (Candida albicans [8]): inactive | EC50 (Human alphaherpesvirus 1 [9]): 27 µM

CC(=O)N(O)CCC[C@@H]1NC(=O)[C@H](CCCN(O)C(C)=O)NC(=O)[C@H](CCCN(O)C(C)=O)NC(=O)[C@H](Cc2ccccc2)NC(=O)[C@H](CC(C)C)NC(=O)[C@H](CO)NC1=O (cyclo(F[Orn(N5-OH,N5-Ac)][Orn(N5-OH,N5-Ac)][Orn(N5-OH,N5-Ac)]SL))
Activity (Bacillus thuringiensis [1]): inactive | Activity (Bacillus thuringiensis [2]): inactive | Activity (Staphylococcus aureus [3]): inactive | Activity (Staphylococcus aureus [4]): inactive | Activity (Enterococcus faecalis): inactive | Activity (Acinetobacter baumannii): inactive | Activity (Klebsiella pneumoniae): inactive | Activity (Escherichia coli [5]): inactive | Activity (Escherichia coli [6]): inactive | Activity (Candida albicans [7]): inactive | Activity (Candida albicans [8]): inactive | EC50 (Human alphaherpesvirus 1 [9]): 16 µM | inhibition (Human alphaherpesvirus 1 [10]): Active

CC(=O)N(O)CCC[C@@H]1NC(=O)[C@H](CCCN(O)C(C)=O)NC(=O)[C@H](Cc2ccccc2)NC(=O)[C@H](CC(C)C)NC(=O)[C@H](Cc2c[nH]c3ccccc23)NC(=O)[C@H](CCCN(O)C(C)=O)NC1=O (cyclo(F[Orn(N5-OH,N5-Ac)][Orn(N5-OH,N5-Ac)][Orn(N5-OH,N5-Ac)]WL))
Activity (Bacillus thuringiensis [1]): inactive | Activity (Bacillus thuringiensis [2]): inactive | Activity (Staphylococcus aureus [3]): inactive | Activity (Staphylococcus aureus [4]): inactive | Activity (Enterococcus faecalis): inactive | Activity (Acinetobacter baumannii): inactive | Activity (Klebsiella pneumoniae): inactive | Activity (Escherichia coli [5]): inactive | Activity (Escherichia coli [6]): inactive | Activity (Candida albicans [7]): inactive | Activity (Candida albicans [8]): inactive | EC50 (Human alphaherpesvirus 1 [9]): 24 µM

Nc1nc2c(ncn2COC(CO)CO)c(=O)[nH]1 [GANCICLOVIR]
EC50 (Human alphaherpesvirus 1 [9]): 0.025 µM | inhibition (Human alphaherpesvirus 1 [10]): Active
